Test results as given in ChEMBL document CHEMBL1136007, “Synthesis, antifungal activity, and molecular modeling studies of new inverted oxime ethers of oxiconazole” (2002).
Values after ≈ are worked out from the molar mass of the structure shown.

Columns and labels:
[1] = test system: Aspergillus fumigatus; test: microbe, parasite or virus in culture; assay type: functional
[2] = test system: Candida albicans; test: microbe, parasite or virus in culture; assay type: functional
[3] = test system: Nakaseomyces glabratus; test: microbe, parasite or virus in culture; assay type: functional
[4] = test system: Trichophyton rubrum; test: (§1) In vitro antifungal activity against Trichophyton rubrum CM1447; assay type: functional
Procedure, shortened: (§2)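 Broth microdilution in RPMI-2% glucose following NCCLS M38-P. Conidia came from Sabouraud dextrose agar slants grown at 27 °C. They were harvested in saline with 0.1% Tween 80, gauze-filtered, counted by hemocytometer and stored at -70 °C. The final inoculum was ~10^4 conidia/mL, with 2-fold drug dilutions from 0.25 to 128 µg/mL. Plates were incubated at 35 °C and read by mirror once control growth was visible. MIC = lowest concentration with no visible growth.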

[5] = test system: Candida parapsilosis; test: In vitro antifungal activity against Candida parapsilosis 2372E; assay type: functional; settings: Lodderomyces parapsilosis
Procedure, shortened: (§3)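 Yeast broth microdilution per NCCLS M27-A, with 2-fold drug dilutions from 0.001 to 128 µg/mL. The inoculum was adjusted spectrophotometrically, giving a final ~10^4 cells/mL. Plates were incubated for 24 h at 35 °C, static and humid, then shaken and read visually and at 450 nm. MIC = lowest concentration preventing discernible growth (~90% reduction vs drug-free wells).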

[6] = test system: Trichophyton benhamiae; test: (§4) In vitro antifungal activity against Trichophyton mentagrophytes CM84; assay type: functional, Arthroderma benhamiae
[7] = test system: Candida albicans; test: In vitro antifungal activity against Candida albicans 4711E; assay type: functional
Procedure, shortened: as §3

[8] = test system: Trichophyton rubrum; test: as §1; assay type: functional; remark: listed apart in the source
[9] = test system: Trichophyton benhamiae; test: as §4; assay type: functional, Arthroderma benhamiae; remark: listed apart in the source
Procedure, shortened: as §2

[10] = test system: Aspergillus fumigatus; test: In vitro antifungal activity against Aspergillus fumigatus 48238E; assay type: functional
Procedure, shortened: as §2

[11] = test system: Aspergillus flavus; test: (§5) In vitro antifungal activity against Aspergillus flavus CM74; assay type: functional
Procedure, shortened: as §2

[12] = test system: Aspergillus flavus; test: as §5; assay type: functional; remark: listed apart in the source
[13] = test system: Candida parapsilosis; test: microbe, parasite or virus in culture; assay type: functional; settings: Lodderomyces parapsilosis
[14] = test system: Nakaseomyces glabratus; test: In vitro antifungal activity against Candida glabrata 2375E; assay type: functional

Row | Compound | MIC [1] [µg/mL] | MIC [2] [µg/mL] | MIC [3] [µg/mL] | MFC [4] [µg/mL] | MFC [5] [µg/mL] | MIC [6] [µg/mL] | MFC [7] [µg/mL] | MIC [8] [µg/mL] | MFC [9] [µg/mL] | MFC [10] [µg/mL] | MFC [11] [µg/mL] | MIC [12] [µg/mL] | MIC [13] [µg/mL] | MFC [14] [µg/mL]
1 | CCC/C(=N\OC(Cn1ccnc1)c1ccc(Cl)cc1Cl)c1ccc(Cl)cc1Cl (stereo not given) | > 128 | > 128 | – | – | – | – | – | – | – | – | – | – | – | –
2 | Fc1ccc(C(Cn2ccnc2)O/N=C/c2ccc(OCCN3CCOCC3)cc2)c(F)c1 (stereo not given) | 64 (≈ 140 µM) | 64 (≈ 140 µM) | 2 (≈ 4.38 µM) | 16 (≈ 35 µM) | 4 (≈ 8.76 µM) | > 128 | 64 (≈ 140 µM) | 8 (≈ 17.5 µM) | > 128 | 64 (≈ 140 µM) | 64 (≈ 140 µM) | 64 (≈ 140 µM) | 0.25 (≈ 0.548 µM) | 8 (≈ 17.5 µM)
3 | Clc1ccc(C(Cn2ccnc2)O/N=C/c2ccc(OCCN3CCOCC3)cc2)c(Cl)c1 (stereo not given) | 2 (≈ 4.09 µM) | 2 (≈ 4.09 µM) | 1 (≈ 2.04 µM) | 16 (≈ 32.7 µM) | 16 (≈ 32.7 µM) | 4 (≈ 8.17 µM) | 8 (≈ 16.3 µM) | 2 (≈ 4.09 µM) | 8 (≈ 16.3 µM) | 2 (≈ 4.09 µM) | 8 (≈ 16.3 µM) | 8 (≈ 16.3 µM) | 0.25 (≈ 0.511 µM) | 8 (≈ 16.3 µM)
4 | C/C(=N\OC(Cn1ccnc1)c1ccc(F)cc1F)c1ccc(F)cc1F (stereo not given) | 8 (≈ 21.2 µM) | 32 (≈ 84.8 µM) | 0.03 (≈ 0.0795 µM) | 16 (≈ 42.4 µM) | 32 (≈ 84.8 µM) | 1 (≈ 2.65 µM) | 32 (≈ 84.8 µM) | 8 (≈ 21.2 µM) | 4 (≈ 10.6 µM) | 16 (≈ 42.4 µM) | 16 (≈ 42.4 µM) | 16 (≈ 42.4 µM) | 2 (≈ 5.3 µM) | 2 (≈ 5.3 µM)
5 | C/C(=N\OC(Cn1ccnc1)c1ccc(Cl)cc1Cl)c1ccc(Cl)cc1Cl (stereo not given) | 8 (≈ 18.1 µM) | 4 (≈ 9.03 µM) | 0.5 (≈ 1.13 µM) | 8 (≈ 18.1 µM) | 16 (≈ 36.1 µM) | 8 (≈ 18.1 µM) | 8 (≈ 18.1 µM) | 8 (≈ 18.1 µM) | 8 (≈ 18.1 µM) | 8 (≈ 18.1 µM) | 32 (≈ 72.2 µM) | 32 (≈ 72.2 µM) | 1 (≈ 2.26 µM) | 2 (≈ 4.51 µM)
6 | CC/C(=N\OC(Cn1ccnc1)c1ccc(Cl)cc1Cl)c1ccc(Cl)cc1Cl (stereo not given) | > 128 | 16 (≈ 35 µM) | – | – | – | – | – | – | – | – | – | – | – | –
7 | C/C(=N\OC(Cn1ccnc1)c1ccc(F)cc1F)c1ccc(OCCN2CCOCC2)cc1 (stereo not given) | 16 (≈ 34 µM) | 8 (≈ 17 µM) | 0.25 (≈ 0.531 µM) | 4 (≈ 8.5 µM) | 2 (≈ 4.25 µM) | 2 (≈ 4.25 µM) | 32 (≈ 68 µM) | 4 (≈ 8.5 µM) | 4 (≈ 8.5 µM) | 16 (≈ 34 µM) | 32 (≈ 68 µM) | 16 (≈ 34 µM) | 0.03 (≈ 0.0638 µM) | 4 (≈ 8.5 µM)
8 | C/C(=N\OC(Cn1ccnc1)c1ccc(Cl)cc1Cl)c1ccc(OCCN2CCOCC2)cc1 (stereo not given) | 32 (≈ 63.6 µM) | 1 (≈ 1.99 µM) | 0.06 (≈ 0.119 µM) | 16 (≈ 31.8 µM) | 8 (≈ 15.9 µM) | 4 (≈ 7.95 µM) | 8 (≈ 15.9 µM) | 2 (≈ 3.97 µM) | 8 (≈ 15.9 µM) | 32 (≈ 63.6 µM) | 32 (≈ 63.6 µM) | 32 (≈ 63.6 µM) | 0.004 (≈ 0.00795 µM) | 8 (≈ 15.9 µM)
9 | Clc1ccc(/C(Cn2ccnc2)=N/OC(Cn2ccnc2)c2ccc(Cl)cc2Cl)c(Cl)c1 (stereo not given) | 128 (≈ 251 µM) | 32 (≈ 62.8 µM) | – | – | – | – | – | – | – | – | – | – | – | –
10 | C/C(=N\OC(Cn1ccnc1)c1ccc(F)cc1F)c1cc(F)ccc1F (stereo not given) | 4 (≈ 10.6 µM) | 8 (≈ 21.2 µM) | 0.03 (≈ 0.0795 µM) | 16 (≈ 42.4 µM) | 64 (≈ 170 µM) | 0.25 (≈ 0.663 µM) | 32 (≈ 84.8 µM) | 1 (≈ 2.65 µM) | 2 (≈ 5.3 µM) | 4 (≈ 10.6 µM) | 8 (≈ 21.2 µM) | 8 (≈ 21.2 µM) | 2 (≈ 5.3 µM) | 1 (≈ 2.65 µM)
11 | Fc1ccc(/C(Cn2ccnc2)=N/OC(Cn2ccnc2)c2ccc(F)cc2F)c(F)c1 (stereo not given) | > 128 | 2 (≈ 4.51 µM) | 4 (≈ 9.02 µM) | 64 (≈ 144 µM) | 128 (≈ 289 µM) | 64 (≈ 144 µM) | > 128 | 64 (≈ 144 µM) | > 128 | > 128 | > 128 | > 128 | 8 (≈ 18 µM) | 16 (≈ 36.1 µM)
12 | C/C(=N\OC(Cn1ccnc1)c1ccc(F)cc1F)c1c(F)cccc1F (stereo not given) | 16 (≈ 42.4 µM) | 32 (≈ 84.8 µM) | 0.03 (≈ 0.0795 µM) | 8 (≈ 21.2 µM) | 16 (≈ 42.4 µM) | 2 (≈ 5.3 µM) | 32 (≈ 84.8 µM) | 4 (≈ 10.6 µM) | 2 (≈ 5.3 µM) | 32 (≈ 84.8 µM) | 64 (≈ 170 µM) | 32 (≈ 84.8 µM) | 0.25 (≈ 0.663 µM) | 1 (≈ 2.65 µM)
13 | C/C(=N\OC(Cn1ccnc1)c1ccc(F)cc1F)c1ccc(F)cc1 (stereo not given) | 16 (≈ 44.5 µM) | 64 (≈ 178 µM) | – | – | – | – | – | – | – | – | – | – | – | –
14 | Cl.Fc1ccc(C(Cn2ccnc2)O/N=C/c2c(F)cccc2F)c(F)c1 (stereo not given) | 32 | 32 | – | – | – | – | – | – | – | – | – | – | – | –
15 | Cl.Fc1ccc(/C=N/OC(Cn2ccnc2)c2ccc(F)cc2F)c(F)c1 (stereo not given) | 16 | 16 | – | – | – | – | – | – | – | – | – | – | – | –
16 | C/C(=N\OC(Cn1ccnc1)c1ccc(F)cc1F)c1ccccc1F.Cl (stereo not given) | 16 | 32 | – | – | – | – | – | – | – | – | – | – | – | –
17 | Cl.Clc1ccc(/C=N/OC(Cn2ccnc2)c2ccc(Cl)cc2Cl)c(Cl)c1 (stereo not given) | 64 | > 128 | – | – | – | – | – | – | – | – | – | – | – | –
18 | OC(Cn1cncn1)(Cn1cncn1)c1ccc(F)cc1F [FLUCONAZOLE] | > 128 | 0.12 (≈ 0.392 µM) | 2 (≈ 6.53 µM) | > 128 | > 128 | 0.5 (≈ 1.63 µM) | > 128 | 0.5 (≈ 1.63 µM) | > 128 | > 128 | > 128 | > 128 | 0.5 (≈ 1.63 µM) | > 128
19 | Clc1ccc(CO/N=C(\Cn2ccnc2)c2ccc(Cl)cc2Cl)c(Cl)c1 [OXICONAZOLE] | 2 (≈ 4.66 µM) | 0.03 (≈ 0.0699 µM) | 0.01 (≈ 0.0233 µM) | 2 (≈ 4.66 µM) | 4 (≈ 9.32 µM) | 2 (≈ 4.66 µM) | 64 (≈ 149 µM) | 2 (≈ 4.66 µM) | 4 (≈ 9.32 µM) | 2 (≈ 4.66 µM) | 2 (≈ 4.66 µM) | 2 (≈ 4.66 µM) | 0.008 (≈ 0.0186 µM) | 0.25 (≈ 0.583 µM)
